# Data published in ChEMBL document CHEMBL1649418, “Pyrimidine derivatives as potent and selective A3 adenosine receptor antagonists” (J Med Chem, 2011).
# Experiments:
# Adenosine receptor A3 = biological target: T1, Adenosine receptor A3 (Homo sapiens, UniProt P0DMS8); assay: Displacement of [3H]NECA from human adenosine A3 receptor expressed in human HeLa cells by liquid scintillation counting; format: cell-based; settings: read-out: Ki
# T1 sequence (P0DMS8 whole entry): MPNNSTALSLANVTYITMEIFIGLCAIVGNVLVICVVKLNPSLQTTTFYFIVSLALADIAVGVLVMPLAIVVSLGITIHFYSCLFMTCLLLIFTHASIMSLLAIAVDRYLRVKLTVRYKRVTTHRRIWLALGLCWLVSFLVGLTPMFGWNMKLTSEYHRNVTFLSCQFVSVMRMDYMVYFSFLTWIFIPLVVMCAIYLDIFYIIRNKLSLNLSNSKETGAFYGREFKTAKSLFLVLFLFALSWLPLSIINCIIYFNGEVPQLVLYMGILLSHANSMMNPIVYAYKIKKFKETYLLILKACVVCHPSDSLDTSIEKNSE
# Summary of the method: (§1)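 HeLa membranes (90 μg) carrying hA3AR were incubated with [3H]NECA (30 nM) at 25 °C for 180 min, with six concentrations from 0.1 nM to 1 μM. Nonspecific binding was defined with 100 μM R-PIA. Filters were washed six times and counted by scintillation.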
# Adenosine receptor A1 = biological target: T2, Adenosine receptor A1 (Homo sapiens, UniProt P30542); assay: Displacement of [3H]DPCPX from human adenosine A1 receptor expressed in CHO cells by liquid scintillation counting; format: cell-based
# T2 sequence (P30542 whole entry): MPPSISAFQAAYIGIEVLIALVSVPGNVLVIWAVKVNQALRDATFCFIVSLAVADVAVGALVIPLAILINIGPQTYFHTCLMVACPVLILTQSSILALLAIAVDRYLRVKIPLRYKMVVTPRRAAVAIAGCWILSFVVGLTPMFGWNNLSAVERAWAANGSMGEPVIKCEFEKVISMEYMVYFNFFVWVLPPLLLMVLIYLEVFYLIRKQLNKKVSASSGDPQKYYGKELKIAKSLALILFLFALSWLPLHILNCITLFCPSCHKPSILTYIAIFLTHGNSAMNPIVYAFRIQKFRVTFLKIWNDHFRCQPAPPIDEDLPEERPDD
# Summary of the method: (§2)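 Transfected CHO cell membranes (15 μg) were incubated with [3H]DPCPX at 25 °C for 60 min, with six test concentrations from 0.1 nM to 1 μM. Nonspecific binding was defined with 10 μM R-PIA. Filters were washed four times with ice-cold buffer before scintillation counting. Ki (Cheng–Prusoff) is mean ± SEM, n=3; % displacement at 0.1 μM is n=2.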
# Adenosine receptor A2a [1] = biological target: T3, Adenosine receptor A2a (Homo sapiens, UniProt P29274); assay: Displacement of [3H][…] from human adenosine A2A receptor expressed in human HeLa cells by liquid scintillation counting; format: cell-based
# T3 sequence (P29274 whole entry): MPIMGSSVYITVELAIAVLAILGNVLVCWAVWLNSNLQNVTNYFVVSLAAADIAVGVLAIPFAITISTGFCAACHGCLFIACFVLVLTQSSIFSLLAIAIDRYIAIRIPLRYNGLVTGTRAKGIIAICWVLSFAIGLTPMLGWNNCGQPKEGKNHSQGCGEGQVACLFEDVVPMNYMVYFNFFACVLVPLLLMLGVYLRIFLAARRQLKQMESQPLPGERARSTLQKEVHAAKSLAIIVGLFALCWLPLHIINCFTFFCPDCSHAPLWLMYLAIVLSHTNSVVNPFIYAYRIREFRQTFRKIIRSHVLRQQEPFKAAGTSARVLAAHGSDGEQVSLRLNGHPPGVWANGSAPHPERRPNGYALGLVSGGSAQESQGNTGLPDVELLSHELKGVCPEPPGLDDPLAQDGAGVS
# Summary of the method: (§3)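 Nonspecific binding was defined with 50 μM NECA. Filters were washed four times with ice-cold buffer, then counted by scintillation. Ki (Cheng–Prusoff) is mean ± SEM, n=3; % displacement at 0.1 μM is n=2.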
# [2] = biological target: T4, Adenosine receptor A2b (Homo sapiens) (UniProt P29275); assay: Displacement of [3H]DPCPX from human adenosine A2B receptor expressed in HEK293 cells at 0.1 uM by liquid scintillation counting; format: cell-based
# T4 sequence (whole entry): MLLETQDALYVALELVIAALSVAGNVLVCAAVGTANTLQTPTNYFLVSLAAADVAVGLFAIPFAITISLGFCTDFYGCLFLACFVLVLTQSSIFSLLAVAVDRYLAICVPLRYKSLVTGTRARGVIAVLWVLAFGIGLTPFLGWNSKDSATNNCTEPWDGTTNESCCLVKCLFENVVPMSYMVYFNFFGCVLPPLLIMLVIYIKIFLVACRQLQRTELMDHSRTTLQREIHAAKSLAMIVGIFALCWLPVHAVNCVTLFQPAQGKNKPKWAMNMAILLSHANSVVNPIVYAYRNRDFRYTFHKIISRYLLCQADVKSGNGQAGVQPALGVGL
# Summary of the method: (§4)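 HEK-293 membranes (18 μg) were incubated with [3H]DPCPX (35 nM) at 25 °C for 30 min, with six concentrations from 0.1 nM to 1 μM. Nonspecific binding was defined with 400 μM NECA. Filters were washed six times with ice-cold buffer and counted by scintillation. Ki (Cheng–Prusoff) is mean ± SEM, n=3; % displacement at 0.1 μM is n=2.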
# Adenosine receptor A2b = biological target: T5, Adenosine receptor A2b (Homo sapiens, UniProt P29275); assay: Displacement of [3H]DPCPX from human adenosine A2B receptor expressed in HEK293 cells by liquid scintillation counting; format: cell-based; summary of the method: as §4
# T5 sequence (P29275 whole entry): T4 sequence (whole entry)
# Adenosine receptor A2a [3] = biological target: T3, Adenosine receptor A2a; assay: Displacement of [3H][…] from human adenosine A2A receptor expressed in human HeLa cells at 0.1 uM by liquid scintillation counting; format: cell-based; summary of the method: as §3
# [4] = biological target: T6, Adenosine receptor A3 (Homo sapiens) (UniProt P0DMS8); assay: Displacement of [3H]NECA from human adenosine A3 receptor expressed in human HeLa cells at 0.1 uM by liquid scintillation counting; format: cell-based
# T6 sequence (whole entry): T1 sequence (P0DMS8 whole entry)
# Summary of the method: as §1, with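 “scintillation. Ki (Cheng–Prusoff) is mean ± SEM, n=3; % displacement at 0.1 μM is n=2.” for “scintillation.”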
# [5] = biological target: T6, Adenosine receptor A3 (Homo sapiens); assay: Antagonist activity at human adenosine A3 receptor expressed in human HeLa cells assessed as inhibition of forskolin-stimulated cAMP production by enzyme immunoassay; format: functional, cell-based
# Summary of the method: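 Intact cells expressing hA3AR were stimulated with 10 μM forskolin, and receptor activation was induced with 0.1 μM NECA. Antagonist concentration-response curves were run against the NECA-induced cAMP decrease, with cAMP measured by enzyme immunoassay. K_B was derived from IC50, agonist concentration, agonist EC50 and curve slope. Data are mean ± SEM of two separate experiments.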
# [6] = biological target: T7, Adenosine receptor A1 (Homo sapiens) (UniProt P30542); assay: Displacement of [3H]DPCPX from human adenosine A1 receptor expressed in CHO cells at 0.1 uM by liquid scintillation counting; format: cell-based; summary of the method: as §2
# T7 sequence (whole entry): T2 sequence (P30542 whole entry)
Ki (Adenosine receptor A3) [nM],Ki (Adenosine receptor A1) [nM],Ki (Adenosine receptor A2a [1]) [nM],inhibition [2] [%],Ki (Adenosine receptor A2b) [nM],inhibition (Adenosine receptor A2a [3]) [%],inhibition [4] [%],Kb [5] [nM],inhibition [6] [%],Structure (SMILES)
34.8,82.3,1830,2,–,–,–,–,–,CCCC(=O)Nc1cc(-c2ccc(F)cc2)nc(-c2ccc(F)cc2)n1
3.3,17.7,3350,2,–,–,–,–,–,CC(=O)Nc1cc(-c2ccc3c(c2)OCO3)nc(-c2ccc3c(c2)OCO3)n1
531,31.3,554,–,42.5,–,–,–,–,CCC(=O)Nc1nc(-c2ccccc2)cc(-c2ccccc2)n1
751,678,–,1,–,8,–,–,–,CCCC(=O)Nc1nc(-c2ccc3c(c2)OCO3)cc(-c2ccc3c(c2)OCO3)n1
21.8,32.9,114,17,–,–,–,–,–,CCC(=O)Nc1cc(-c2cccs2)nc(-c2cccs2)n1
–,23.5,647,6,–,–,15,–,–,CCCC(=O)Nc1nc(-c2ccccc2F)cc(-c2ccccc2F)n1
171,19.5,103,1,–,–,–,–,–,CCCC(=O)Nc1cc(-c2ccccc2)nc(-c2ccccc2)n1
12.1,31.2,255,19,–,–,–,–,–,CC(=O)Nc1cc(-c2ccccc2)nc(-c2ccccc2)n1
110,41.3,–,3,–,14,–,–,–,CCCC(=O)Nc1cc(-c2ccccc2OC)nc(-c2ccccc2OC)n1
11,–,–,1,–,4,–,1.57,8,CCCC(=O)Nc1cc(-c2ccc(OC)cc2)nc(-c2ccc(OC)cc2)n1
1280,367,1890,–,3250,–,–,–,–,CCC(=O)Nc1nc(-c2ccsc2)cc(-c2ccsc2)n1
8,–,24.6,23,–,–,–,–,19,CC(=O)Nc1cc(-c2cccs2)nc(-c2cccs2)n1
–,255,201,3,–,–,24,–,–,CCCC(=O)Nc1nc(-c2cccs2)cc(-c2cccs2)n1
–,65.1,544,1,–,–,3,–,–,CCCC(=O)Nc1cc(-c2ccoc2)nc(-c2ccoc2)n1
20.2,–,39.8,16,–,–,–,–,13,CC(=O)Nc1cc(-c2ccsc2)nc(-c2ccsc2)n1
18.1,–,73.8,21,–,–,–,–,17,CC(=O)Nc1cc(-c2ccccc2F)nc(-c2ccccc2F)n1
135,18.7,142,9,–,–,–,–,–,CCCC(=O)Nc1cc(-c2ccccc2F)nc(-c2ccccc2F)n1
18.3,36.9,–,2,–,1,–,–,–,CCC(=O)Nc1cc(-c2ccc(C)cc2)nc(-c2ccc(C)cc2)n1
279,48.2,424,–,307,–,–,–,–,CCC(=O)Nc1nc(-c2ccccc2F)cc(-c2ccccc2F)n1
–,85.7,4570,12,–,–,2,–,–,CCCC(=O)Nc1nc(-c2ccsc2)cc(-c2ccsc2)n1

Ki (Adenosine receptor A3) [nM],Ki (Adenosine receptor A1) [nM],Ki (Adenosine receptor A2a [1]) [nM],inhibition [2] [%],Ki (Adenosine receptor A2b) [nM],inhibition (Adenosine receptor A2a [3]) [%],inhibition [4] [%],Kb [5] [nM],inhibition [6] [%],Structure (SMILES)
23.2,113,–,7,–,22,–,–,–,CCC(=O)Nc1cc(-c2ccccc2OC)nc(-c2ccccc2OC)n1
–,65.1,–,21,–,23,11,–,–,CCCC(=O)Nc1cc(-c2ccsc2)nc(-c2ccsc2)n1
14.5,5.28,2540,–,1670,–,–,–,–,CCC(=O)Nc1cc(-c2ccc3c(c2)OCO3)nc(-c2ccc3c(c2)OCO3)n1
16.7,–,1330,1,–,–,–,–,15,CC(=O)Nc1cc(-c2ccc(F)cc2)nc(-c2ccc(F)cc2)n1
64.2,39.4,63.5,–,165,–,–,–,–,CCC(=O)Nc1cc(-c2ccsc2)nc(-c2ccsc2)n1
10.1,–,74,–,302,–,–,–,1,CC(=O)Nc1cc(-c2ccoc2)nc(-c2ccoc2)n1
6.2,15.5,6.4,–,20.5,–,–,–,–,CCC(=O)Nc1cc(-c2ccco2)nc(-c2ccco2)n1
131,3760,–,10,–,2,–,–,–,CCCC(=O)Nc1nc(-c2ccc(C)cc2)cc(-c2ccc(C)cc2)n1
4430,505,183,–,374,–,–,–,–,CCC(=O)Nc1nc(-c2ccc(SC)cc2)cc(-c2ccc(SC)cc2)n1
23,33.3,153,8,–,–,–,–,–,CCCC(=O)Nc1cc(-c2cccs2)nc(-c2cccs2)n1
12.6,132,82.8,–,49,–,–,–,–,CCC(=O)Nc1cc(-c2ccoc2)nc(-c2ccoc2)n1
12.1,83.9,429,1,–,–,–,–,–,CCC(=O)Nc1cc(-c2ccc(F)cc2)nc(-c2ccc(F)cc2)n1
3,40.7,8.1,–,12,–,–,–,–,CC(=O)Nc1cc(-c2ccco2)nc(-c2ccco2)n1
127,535,–,1,–,16,–,–,–,CCC(=O)Nc1nc(-c2ccc3c(c2)OCO3)cc(-c2ccc3c(c2)OCO3)n1
45.5,22.3,84.5,–,76.6,–,–,–,–,CCC(=O)Nc1cc(-c2ccccc2)nc(-c2ccccc2)n1
9.9,7.8,5.7,–,16.4,–,–,–,–,CCCC(=O)Nc1cc(-c2ccco2)nc(-c2ccco2)n1
–,–,–,2,–,7,3,–,3,CCCC(=O)Nc1nc(-c2ccc(SC)cc2)cc(-c2ccc(SC)cc2)n1
–,–,–,1,–,7,20,–,1,COc1ccc(-c2cc(-c3ccc(OC)cc3)nc(NC(C)=O)n2)cc1
59,9.7,–,16,–,22,–,–,–,CCCC(=O)Nc1cc(-c2ccc3c(c2)OCO3)nc(-c2ccc3c(c2)OCO3)n1
160,31.6,103,16,–,–,–,–,–,CCC(=O)Nc1cc(-c2ccccc2F)nc(-c2ccccc2F)n1
